The values that follow come from ChEMBL document CHEMBL3232897, “Synthesis, antiproliferative and antibacterial activity of new amides of salinomycin” (Bioorg Med Chem Lett, 2014).

For orientation: IC50 means the concentration at which inhibition is half-maximal. What is called MIC is the least concentration at which growth counts as inhibited.

Converted amounts (≈) assume the structure as drawn.

The test system of assay [1] is HL-60. In words: Antiproliferative activity against human HL60 cells. The assay is classed as functional, cell-based. In a few lines:
(§1)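 IC50 is the concentration giving 50% growth inhibition, reported as mean with SD. HL-60/vinc and LoVo/DX are drug-resistant (MDR) sublines of HL-60 and LoVo. BALB/3T3 is a normal murine embryonic fibroblast line.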

Assay [2] can be described thus: Antiproliferative activity against human HL60/Vinc cells. The assay is classed as functional, cell-based. In a few lines: as §1
For assay [3], the system named is LoVo. In words: Antiproliferative activity against human LoVo cells. The assay is classed as functional, cell-based. In a few lines:
as §1

The nature of assay [4]: Antiproliferative activity against human LoVo/DX cells. It is filed as functional, cell-based. In a few lines:
as §1

Assay [5] concerns BALB/3T3. In words: Antiproliferative activity mouse BALB/3T3 cells. It is filed as cell-based. In a few lines:
as §1

Assay [6] concerns HL-60. Put plainly: Selectivity index, ratio of IC50 for mouse BALB/3T3 cells to IC50 for human HL60 cells. The assay is classed as functional. In a few lines: (§2)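 Selectivity index is the IC50 in normal murine embryonic fibroblasts (BALB/3T3) divided by the IC50 in the respective cancer line (HL-60, HL-60/vinc, LoVo or LoVo/DX). Each IC50 is the concentration giving 50% growth inhibition. SI >1.0 is taken as favourable.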

Assay [7] can be described thus: Selectivity index, ratio of IC50 for mouse BALB/3T3 cells to IC50 for human HL60/Vinc cells. The assay is classed as functional. In a few lines:
as §2

The subject of assay [8] is HL-60. Put plainly: Resistance index, ratio of IC50 for human HL60/Vinc cells to IC50 for human HL60 cells. The assay is classed as functional. In a few lines:
(§3)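 Index of resistance is the IC50 in the resistant subline (HL-60/vinc or LoVo/DX) divided by the IC50 in its parental line (HL-60 or LoVo). Each IC50 is the concentration giving 50% growth inhibition. Bands are 0–2 sensitive, 2–10 moderate, above 10 strongly resistant.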

In assay [9] the test system is LoVo. Put plainly: Selectivity index, ratio of IC50 for mouse BALB/3T3 cells to IC50 for human LoVo cells. It is filed as functional. In a few lines: as §2
Assay [10] in a line: Selectivity index, ratio of IC50 for mouse BALB/3T3 cells to IC50 for human LoVo/DX cells. The assay is classed as functional. In a few lines: as §2
The test system of assay [11] is LoVo. Put plainly: Resistance index, ratio of IC50 for human LoVo/DX cells to IC50 for human LoVo cells. It is filed as functional. In a few lines: as §3
In assay [12] the test system is Staphylococcus aureus. Put plainly: Antibacterial activity against Staphylococcus aureus NCTC 4163. The assay is classed as functional.
Assay [13] has as its system Staphylococcus aureus. Put plainly: Antibacterial activity against Staphylococcus aureus ATCC 6538. It is filed as functional.
The test system of assay [14] is Staphylococcus aureus. Put plainly: Antibacterial activity against Staphylococcus aureus ATCC 29213. It is filed as functional.
For assay [15], the system named is Staphylococcus epidermidis. In words: Antibacterial activity against Staphylococcus epidermidis ATCC 12228. It is filed as functional. In a few lines: (§4)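 In vitro antibacterial test on Staphylococcus strains, including MRSE clinical isolates. Read-outs were growth inhibition zone (mm) and MIC (µg/ml). Ciprofloxacin was the reference antibiotic.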
Assay [16] deals with Staphylococcus epidermidis. Put plainly: Antibacterial activity against Staphylococcus epidermidis ATCC 35984. It is filed as functional. In a few lines: as §4
Assay [17] deals with Staphylococcus epidermidis. In words: Antibacterial activity against methicillin-resistant Staphylococcus epidermidis 459/11. It is filed as functional. In a few lines: as §4
In assay [18] the test system is Staphylococcus epidermidis. In words: Antibacterial activity against methicillin-resistant Staphylococcus epidermidis 460/11. The assay is classed as functional. In a few lines:
as §4

The test system of assay [19] is Staphylococcus epidermidis. Put plainly: Antibacterial activity against methicillin-resistant Staphylococcus epidermidis 461/11. It is filed as functional. In a few lines: as §4
The subject of assay [20] is Staphylococcus epidermidis. In words: Antibacterial activity against methicillin-resistant Staphylococcus epidermidis 466/11. It is filed as functional. In a few lines:
as §4

Assay [21] deals with Staphylococcus epidermidis. Put plainly: Antibacterial activity against methicillin-resistant Staphylococcus epidermidis 467/11. The assay is classed as functional. In a few lines: as §4
Assay [22] relates to Staphylococcus epidermidis. Put plainly: Antibacterial activity against methicillin-resistant Staphylococcus epidermidis 468/11. The assay is classed as functional. In a few lines: as §4
The subject of assay [23] is Staphylococcus epidermidis. In words: Antibacterial activity against methicillin-resistant Staphylococcus epidermidis 469/11. The assay is classed as functional. In a few lines: as §4
The subject of assay [24] is Staphylococcus epidermidis. Put plainly: Antibacterial activity against methicillin-resistant Staphylococcus epidermidis 470/11. It is filed as functional. In a few lines:
as §4

Assay [25] has as its system Staphylococcus epidermidis. Put plainly: Antibacterial activity against methicillin-resistant Staphylococcus epidermidis 488/11. It is filed as functional. In a few lines:
as §4

For assay [26], the system named is Staphylococcus epidermidis. In words: Antibacterial activity against methicillin-resistant Staphylococcus epidermidis 489/11. The assay is classed as functional. In a few lines:
as §4

Turning to `CC[C@@H](C(=O)[C@@H](C)[C@@H](O)[C@H](C)[C@@H]1O[C@@H]([C@@H](CC)C(=O)NCC2COCCOCCOCCOCCO2)CC[C@@H]1C)[C@H]1O[C@]2(C=C[C@@H](O)[C@]3(CC[C@@](C)([C@H]4CC[C@](O)(CC)[C@H](C)O4)O3)O2)[C@H](C)C[C@@H]1C` (stereo partly drawn), the IC50 in assay [1] was 23.2 µM; in assay [2], 27 µM; in assay [3], 24.1 µM; in assay [4], 8.5 µM; in [5], 31.3 µM. Besides, the “Ratio IC50” value was determined as 1.35 in assay [6]; 1.16 in assay [7]; 1.16 in assay [8]; 1.3 in assay [9]; 3.69 in [10]; 0.35 in [11].
Turning to `CC[C@@H](C(=O)[C@@H](C)[C@@H](O)[C@H](C)[C@@H]1O[C@@H]([C@@H](CC)C(=O)NCCc2ccc(F)cc2)CC[C@@H]1C)[C@H]1O[C@]2(C=C[C@@H](O)[C@]3(CC[C@@](C)([C@H]4CC[C@](O)(CC)[C@H](C)O4)O3)O2)[C@H](C)C[C@@H]1C`, the half-maximal inhibitory concentration (IC50) is 2.3 µM in assay [1]; 6.7 µM in [2]; 4.1 µM in [3]; 2.3 µM in assay [4]; 45.8 µM in assay [5]. In addition, the “Ratio IC50” value in assay [6] amounted to 20.27; in assay [7] it was 6.8; in [8], 2.98; in assay [9], 11.2; in assay [10], 19.57; in assay [11] it was 0.57.
For the molecule `CC[C@@H](C(=O)[C@@H](C)[C@@H](O)[C@H](C)[C@@H]1O[C@@H]([C@@H](CC)C(=O)NCCc2ccc(O)c(O)c2)CC[C@@H]1C)[C@H]1O[C@]2(C=C[C@@H](O)[C@]3(CC[C@@](C)([C@H]4CC[C@](O)(CC)[C@H](C)O4)O3)O2)[C@H](C)C[C@@H]1C`, the IC50 in [1] was 2.8 µM; in [2] it was 6.9 µM; in assay [3], 3.9 µM; in assay [4], 4.3 µM; in assay [5], 5.7 µM. Further, the “Ratio IC50” value in [6] is on record as 2.05; in assay [7] it was 0.83; in [8] it was 2.48; in assay [9] it was 1.47; in assay [10], 1.34; in assay [11], 1.1.
Consider `O=C(O)c1cn(C2CC2)c2cc(N3CCNCC3)c(F)cc2c1=O` [CIPROFLOXACIN], for which the MIC in [12] came to 0.25 µg/mL (≈ 0.754 µM); in [13], 0.25 µg/mL (≈ 0.754 µM); in assay [14] it was 0.5 µg/mL (≈ 1.51 µM); in [15], 0.25 µg/mL (≈ 0.754 µM); in [16], 0.125 µg/mL (≈ 0.377 µM); in assay [17], 16 µg/mL (≈ 48.3 µM). Also, the MIC worked out at 0.125 µg/mL (≈ 0.377 µM) in assay [18]; 0.25 µg/mL (≈ 0.754 µM) in assay [19]; 2 µg/mL (≈ 6.04 µM) in [20]; 16 µg/mL (≈ 48.3 µM) in assay [21]; 16 µg/mL (≈ 48.3 µM) in [22]; 8 µg/mL (≈ 24.1 µM) in [23]. In addition, the MIC in [24] was determined as 0.125 µg/mL (≈ 0.377 µM); in [25], 16 µg/mL (≈ 48.3 µM); in assay [26] it was 0.25 µg/mL (≈ 0.754 µM).
In the case of `C#CCNC(=O)[C@H](CC)[C@H]1CC[C@H](C)[C@H]([C@@H](C)[C@H](O)[C@H](C)C(=O)[C@H](CC)[C@H]2O[C@]3(C=C[C@@H](O)[C@]4(CC[C@@](C)([C@H]5CC[C@](O)(CC)[C@H](C)O5)O4)O3)[C@H](C)C[C@@H]2C)O1`, the half-inhibitory concentration (IC50) is 5.7 µM in assay [1]; 11.3 µM in assay [2]; 6.9 µM in assay [3]; 3.9 µM in [4]; 37.1 µM in assay [5]. Further, the “Ratio IC50” value in assay [6] turned out to be 6.47; in assay [7] it was 3.29; in [8] it was 1.97; in [9], 5.4; in [10], 9.6; in assay [11], 0.56.
Take `CC[C@@H](C(=O)[C@@H](C)[C@@H](O)[C@H](C)[C@@H]1O[C@@H]([C@@H](CC)C(=O)NCCc2c[nH]cn2)CC[C@@H]1C)[C@H]1O[C@]2(C=C[C@@H](O)[C@]3(CC[C@@](C)([C@H]4CC[C@](O)(CC)[C@H](C)O4)O3)O2)[C@H](C)C[C@@H]1C`: the IC50 in assay [1] stood at 4.4 µM; in assay [2] it was 33.1 µM; in assay [3], 32.5 µM; in [4], 34.8 µM; in assay [5], 34.5 µM. The “Ratio IC50” value worked out at 7.79 in assay [6]; 1.04 in [7]; 7.46 in assay [8]; 1.06 in [9]; 0.99 in assay [10]; 1.07 in [11].
For `COc1cccc2c1C(=O)c1c(O)c3c(c(O)c1C2=O)C[C@@](O)(C(=O)CO)C[C@@H]3O[C@H]1C[C@H](N)[C@H](O)[C@H](C)O1` [DOXORUBICIN], the half-inhibitory concentration (IC50) was 0.04 µM in assay [1]; 1.8 µM in assay [2]; 0.17 µM in assay [3]; 6.5 µM in assay [4]; 0.5 µM in [5]. Besides, the “Ratio IC50” value came to 12 in assay [6]; 0.27 in [7]; 44.5 in assay [8]; 2.82 in [9]; 0.07 in assay [10]; 37.94 in assay [11].
Turning to `CC[C@@H](C(=O)[C@@H](C)[C@@H](O)[C@H](C)[C@@H]1O[C@@H]([C@@H](CC)C(=O)NCCCCNC(=O)[C@H](CC)[C@H]2CC[C@H](C)[C@H]([C@@H](C)[C@H](O)[C@H](C)C(=O)[C@H](CC)[C@H]3O[C@]4(C=C[C@@H](O)[C@]5(CC[C@@](C)([C@H]6CC[C@](O)(CC)[C@H](C)O6)O5)O4)[C@H](C)C[C@@H]3C)O2)CC[C@@H]1C)[C@H]1O[C@]2(C=C[C@@H](O)[C@]3(CC[C@@](C)([C@H]4CC[C@](O)(CC)[C@H](C)O4)O3)O2)[C@H](C)C[C@@H]1C`, the IC50 in assay [1] was 2.7 µM; in assay [2] it was 13.5 µM; in assay [3], 10.7 µM; in assay [4] it was 3.9 µM; in assay [5], 19.8 µM. Moreover, the “Ratio IC50” value was determined as 7.28 in assay [6]; 1.47 in [7]; 4.95 in assay [8]; 1.85 in assay [9]; 5.13 in assay [10]; 0.36 in assay [11].
Take `CC[C@@H](C(=O)[C@@H](C)[C@@H](O)[C@H](C)[C@@H]1O[C@@H]([C@@H](CC)C(=O)Nc2ccc(NC(=O)[C@H](CC)[C@H]3CC[C@H](C)[C@H]([C@@H](C)[C@H](O)[C@H](C)C(=O)[C@H](CC)[C@H]4O[C@]5(C=C[C@@H](O)[C@]6(CC[C@@](C)([C@H]7CC[C@](O)(CC)[C@H](C)O7)O6)O5)[C@H](C)C[C@@H]4C)O3)cc2)CC[C@@H]1C)[C@H]1O[C@]2(C=C[C@@H](O)[C@]3(CC[C@@](C)([C@H]4CC[C@](O)(CC)[C@H](C)O4)O3)O2)[C@H](C)C[C@@H]1C`: the concentration for half-maximal inhibition (IC50) in [1] is 2 µM; in [2], 16.1 µM; in assay [3], 8.1 µM; in assay [4] it was 2.8 µM; in assay [5] it was 20.2 µM. The “Ratio IC50” value was found to be 10.07 in [6]; 1.26 in assay [7]; 7.99 in assay [8]; 2.49 in [9]; 7.2 in [10]; 0.35 in assay [11].
